The results in this text go back to ChEMBL document CHEMBL4229399, “Discovery and optimization of aspartate aminotransferase 1 inhibitors to target redox balance in pancreatic ductal adenocarcinoma” (Bioorg Med Chem Lett, 2018).

The target in the experiment is Aspartate aminotransferase, cytoplasmic (Homo sapiens, UniProt P17174). Description: Inhibition of GOT1 (unknown origin) using aspartate and alpha-ketoglutarate as substrate after 20 mins by MDH1 enzyme-coupled fluorescence assay. An outline of the steps:
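Oxaloacetate from GOT1 (~1 nM) is reduced by MDH1 (0.3 µg/mL final) using NADH (250 µM final). Loss of NADH fluorescence is read at 340/445 nm. Substrates aspartate 4 mM and alpha-ketoglutarate 0.5 mM. Buffer: 100 mM HEPES, 100 mM KCl. Incubated 20 min at 37 °C. Mean of n = 3.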

Sequence of Aspartate aminotransferase, cytoplasmic (P17174 whole entry): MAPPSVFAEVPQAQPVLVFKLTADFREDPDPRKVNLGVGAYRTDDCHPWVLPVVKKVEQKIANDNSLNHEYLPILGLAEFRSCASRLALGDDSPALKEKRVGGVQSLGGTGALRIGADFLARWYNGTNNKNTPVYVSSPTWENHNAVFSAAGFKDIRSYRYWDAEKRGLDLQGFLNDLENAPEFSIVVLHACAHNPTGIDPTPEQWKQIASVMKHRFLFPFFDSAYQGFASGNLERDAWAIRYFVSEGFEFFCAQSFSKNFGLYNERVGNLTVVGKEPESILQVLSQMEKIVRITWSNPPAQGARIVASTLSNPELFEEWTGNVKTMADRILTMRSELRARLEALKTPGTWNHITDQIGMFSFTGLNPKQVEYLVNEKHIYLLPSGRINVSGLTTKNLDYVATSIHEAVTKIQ

In the case of `COc1ccc(N2CCN(C(=O)Nc3ccccc3)CC2)cc1`, the IC50 (in general, the concentration needed to halve the response being measured) is > 100 µM.
As for `Cc1cc(N2CCN(C(=O)Nc3ccccc3)CC2)c2cc[nH]c2c1`, the figure is > 100 µM; as for `O=C(NCCc1c[nH]c2ccccc12)Nc1ccccc1`, > 100 µM.
As to `COc1cccc(NC(=O)N2CCN(c3cccc4[nH]ccc34)CC2)c1`, the IC50 is > 100 µM.
As for `COc1cccc(N2CCN(C(=O)Nc3ccccc3)CC2)c1`, the figure is > 100 µM; as for `O=C(OCc1ccccc1)N1CCN(c2cccc3[nH]ccc23)CC1`, > 100 µM; as for `COc1ccc(NC(=O)N2CCN(c3cccc4[nH]ccc34)CC2)c(OC)c1`, > 100 µM.
As for `O=C(Nc1ccnnc1)N1CCN(c2cccc3[nH]ccc23)CC1`, the IC50 was > 100 µM.
`Cc1ccccc1NC(=O)N1CCN(c2cccc3[nH]ccc23)CC1`: the IC50 was > 100 µM.
As to `O=C(NCCc1c[nH]c2ccccc12)Nc1ccc(Cl)c(Cl)c1`, 36 µM corresponded to half-maximal inhibition (IC50).
As for `O=C(Nc1cccc(Oc2ccccc2)c1)N1CCN(c2cccc3[nH]ccc23)CC1`, the figure is 39 µM; as for `O=C(Nc1cncnc1)N1CCN(c2cccc3[nH]ccc23)CC1`, > 100 µM; as for `CNC(=O)c1cccc(NC(=O)N2CCN(c3cccc4[nH]ccc34)CC2)c1`, > 100 µM.
`O=C(Nc1cc(Cl)cc(Cl)c1)N1CCN(c2cccc3[nH]ccc23)CC1` had an IC50 of 22 µM.
For the compound `Cc1ccc2[nH]ccc2c1N1CCN(C(=O)Nc2ccccc2)CC1`, the IC50 is > 100 µM.
Consider `O=C(Nc1cccc2cccnc12)N1CCN(c2cccc3[nH]ccc23)CC1`, for which the IC50 was > 100 µM.
As for `O=C(Nc1ccccc1)N1CCN(c2ccncc2)CC1`, the figure is > 100 µM.
In the case of `COc1c(C)cccc1NC(=O)N1CCN(c2cccc3[nH]ccc23)CC1`, the IC50 is > 100 µM.
As for `O=C(Nc1ccccc1)N1CCN(c2cc(Cl)cc3[nH]ccc23)CC1`, the figure is 46 µM; as for `Cc1cccc(NC(=O)N2CCN(c3cccc4[nH]ccc34)CC2)c1`, > 100 µM.
With `O=C(Nc1ccccc1)N1CCN(c2ccc(Cl)c3[nH]ccc23)CC1`, the IC50 is > 100 µM.
As to `O=C(Cc1ccccc1)N1CCN(c2cccc3[nH]ccc23)CC1`, the IC50 is > 100 µM.
Take `CS(=O)(=O)N1CCN(C(=O)Nc2ccccc2)CC1`: the IC50 was > 100 µM.
Regarding `CCN1CCN(C(=O)Nc2ccccc2)CC1`, the IC50 was > 100 µM.
As to `O=C(Nc1ccc(Cl)cc1)N1CCN(c2ccncc2)CC1`, the 50% inhibitory concentration (IC50) was > 100 µM.
As to `O=C(Nc1ccc(C(F)(F)F)cc1)N1CCN(c2ccncc2)CC1`, the IC50 was > 100 µM.
Consider `O=C(Nc1ccccc1)N1CCN(c2cccc3[nH]ncc23)CC1`, for which the IC50 is > 100 µM.
For `Cc1ccc(NC(=O)N2CCN(c3cccc4[nH]ccc34)CC2)c(C)c1`, the IC50 is > 100 µM.
The compound `O=C(NCCc1c[nH]c2ccccc12)Nc1ccc(OC(F)(F)F)cc1` displayed an IC50 of 63 µM.
As to `O=C(Nc1ccc2ncccc2c1)N1CCN(c2cccc3[nH]ccc23)CC1`, the IC50 is > 100 µM.
Turning to `Cc1cccc(C)c1NC(=O)N1CCN(c2cccc3[nH]ccc23)CC1`, the IC50 is > 100 µM.
As for `O=C(Nc1cccnc1)N1CCN(c2cccc3[nH]ccc23)CC1`, the figure is > 100 µM.
On to `CN1CCN(C(=O)Nc2ccccc2)CC1`, for which the IC50 is > 100 µM.
`O=C(Nc1ccc(Cl)cc1)N1CCN(c2cccc3[nH]ccc23)CC1` gave an IC50 of 8.2 µM.
For the compound `O=C(Nc1c(Cl)cccc1Cl)N1CCN(c2cccc3[nH]ccc23)CC1`, the IC50 is > 100 µM.
Consider `O=C(Nc1ccccn1)N1CCN(c2cccc3[nH]ccc23)CC1`, for which the IC50 is > 100 µM.
With `O=C(Nc1cccc2ncsc12)N1CCN(c2cccc3[nH]ccc23)CC1`, the IC50 is > 100 µM.
Regarding `COc1ccccc1N1CCN(C(=O)Nc2ccccc2)CC1`, the IC50 is > 100 µM.
As for `Cc1ccc(C)c(NC(=O)N2CCN(c3cccc4[nH]ccc34)CC2)c1`, the IC50 was > 100 µM.
With `O=C(NCc1ccc(Cl)cc1)N1CCN(c2cccc3[nH]ccc23)CC1`, the IC50 was > 100 µM.
Compound `CC(=O)c1ccc(NC(=O)N2CCN(c3cccc4[nH]ccc34)CC2)cc1` gave an IC50 of 16 µM.
The compound `O=C(Nc1cccc(C(F)(F)F)c1)N1CCN(c2cccc3[nH]ccc23)CC1` showed an IC50 of 14 µM.
As for `O=C(Nc1cccc(Cl)c1)N1CCN(c2cccc3[nH]ccc23)CC1`, the figure is 52 µM; as for `COc1cccc(OC)c1NC(=O)N1CCN(c2cccc3[nH]ccc23)CC1`, > 100 µM.
The compound `O=C(NCCc1c[nH]c2ccccc12)Nc1ccc(C(F)(F)F)cc1` came in with an IC50 of 39 µM.
The compound `O=C(NCCc1c[nH]c2ccccc12)Nc1ccc(Cl)cc1Cl` gave an IC50 of 32 µM.
As for `O=C(Nc1ccncn1)N1CCN(c2cccc3[nH]ccc23)CC1`, the IC50 is > 100 µM.
Take `O=C(Nc1ccccc1)N1CCN(c2cccc3ncccc23)CC1`: the concentration for half-maximal inhibition (IC50) was > 100 µM.
On to `O=C(c1ccccc1)N1CCN(c2cccc3[nH]ccc23)CC1`, for which the IC50 was > 100 µM.
On to `O=C(Nc1ccncc1)N1CCN(c2cccc3[nH]ccc23)CC1`, for which the IC50 was > 100 µM.
Under `Cc1cccc(NC(=O)N2CCN(c3cccc4[nH]ccc34)CC2)c1C` stands > 100 µM.
For `COc1ccccc1NC(=O)N1CCN(c2cccc3[nH]ccc23)CC1`, the IC50 is > 100 µM.
For `O=C(Nc1ccc(OC(F)(F)F)cc1)N1CCN(c2cccc3[nH]ccc23)CC1`, the midpoint of inhibition, the IC50, lay at 36 µM.
`O=C(Nc1ccc2scnc2c1)N1CCN(c2cccc3[nH]ccc23)CC1` showed an IC50 of 76 µM.
For `N#Cc1ccc(NC(=O)N2CCN(c3cccc4[nH]ccc34)CC2)cc1`, the IC50 turned out to be 21 µM.
Consider `O=C(Nc1ccccc1)N1CCN(Cc2cncs2)CC1`, for which the IC50 was > 100 µM.
Under `O=C(Nc1ccccc1)N1CCN(c2cccc3cnccc23)CC1` stands > 100 µM; under `O=C(Nc1ccc(Cc2ccccc2)cc1)N1CCN(c2cccc3[nH]ccc23)CC1`, > 100 µM; under `O=C(NCCc1c[nH]c2ccccc12)Nc1ccc(Br)cc1`, 67 µM.
With `N#Cc1cccc(NC(=O)N2CCN(c3cccc4[nH]ccc34)CC2)c1`, the IC50 is > 100 µM.
Regarding `O=C(CCC(=O)Nc1c[nH]c2ccccc12)Nc1ccccc1`, the IC50 is > 100 µM.
In turn, `O=C(Nc1ccc(C(F)(F)F)cc1)N1CCN(c2cccc3[nH]ccc23)CC1` yielded an IC50 of 16 µM.
`O=C(NCCc1c[nH]c2ccccc12)Nc1cccc(Br)c1` displayed an IC50 of 28 µM.
With `O=C(Nc1cccc(C(F)(F)F)c1)N1CCN(c2ccncc2)CC1`, the IC50 was > 100 µM.
Turning to `O=C(NCc1ccccc1)N1CCN(c2cccc3[nH]ccc23)CC1`, the IC50 was > 100 µM.
Under `O=C(NCCc1c[nH]c2ccccc12)Nc1ccccc1-c1ccccc1` stands 34 µM; under `COc1ccc(NC(=O)N2CCN(c3cccc4[nH]ccc34)CC2)cc1`, 25 µM; under `O=C(CCc1ccccc1)N1CCN(c2cccc3[nH]ccc23)CC1`, > 100 µM.
Turning to `N#Cc1ccccc1NC(=O)N1CCN(c2cccc3[nH]ccc23)CC1`, the IC50 was > 100 µM.
As for `CC(C)CNC(=O)N1CCN(c2cccc3[nH]ccc23)CC1`, the IC50 is > 100 µM.
`O=C(Nc1ccccc1C(F)(F)F)N1CCN(c2cccc3[nH]ccc23)CC1`: the IC50 was > 100 µM.
Under `Cc1ccc(NC(=O)N2CCN(c3cccc4[nH]ccc34)CC2)cc1C` stands > 100 µM; under `CC(=O)N1CCN(C(=O)Nc2ccccc2)CC1`, > 100 µM.
In the case of `Cc1ccc(NC(=O)N2CCN(c3cccc4[nH]ccc34)CC2)cc1`, the 50% inhibitory concentration (IC50) was > 100 µM.
On to `COc1ccc(NC(=O)N2CCN(c3cccc4[nH]ccc34)CC2)cc1OC`, for which the IC50 was > 100 µM.
On to `CC(C)NC(=O)N1CCN(c2cccc3[nH]ccc23)CC1`, for which the IC50 was > 100 µM.
Under `O=C(Nc1ccc(Cl)cc1Cl)N1CCN(c2cccc3[nH]ccc23)CC1` stands 56 µM.
On to `O=C(c1ccccc1)c1ccc(NC(=O)N2CCN(c3cccc4[nH]ccc34)CC2)cc1`, for which half-maximal inhibition (IC50) was put at 43 µM.
Turning to `CNC(=O)c1ccc(NC(=O)N2CCN(c3cccc4[nH]ccc34)CC2)cc1`, the IC50 was > 100 µM.
For `O=C(Nc1ccccc1Cl)N1CCN(c2cccc3[nH]ccc23)CC1`, the IC50 was > 100 µM.
`O=C(Nc1cccc(Cl)c1Cl)N1CCN(c2cccc3[nH]ccc23)CC1`: the IC50 was > 100 µM.
For `O=C(Nc1ccccc1)N1CCN(c2ccccc2)CC1`, the IC50 was > 100 µM.
In the case of `O=C(NCCc1c[nH]c2ccccc12)Nc1cccc(C(F)(F)F)c1`, the IC50 stood at 62 µM.
In turn, `O=C(NCCc1c[nH]c2ccccc12)Nc1ccc(Cl)cc1` returned an IC50 of 36 µM.
In turn, `Cc1ccc(N2CCN(C(=O)Nc3ccccc3)CC2)c2cc[nH]c12` displayed an IC50 of 41 µM.
For the compound `CC(C)N1CCN(C(=O)Nc2ccccc2)CC1`, the IC50 was > 100 µM.
For the compound `COc1cc(NC(=O)N2CCN(c3cccc4[nH]ccc34)CC2)cc(OC)c1`, the IC50 is > 100 µM.
`O=C(Nc1cc(Cl)ccc1Cl)N1CCN(c2cccc3[nH]ccc23)CC1`: the IC50 was > 100 µM.
The compound `Cc1cc(C)cc(NC(=O)N2CCN(c3cccc4[nH]ccc34)CC2)c1` gave an IC50 of 64 µM.
Turning to `O=C(Nc1ccc(Br)cc1)N1CCN(c2cccc3[nH]ccc23)CC1`, the IC50 came to 16 µM.
As for `COc1ccc(OC)c(NC(=O)N2CCN(c3cccc4[nH]ccc34)CC2)c1`, the IC50 is > 100 µM.
With `CNC(=O)N1CCN(c2cccc3[nH]ccc23)CC1`, the IC50 was > 100 µM.
